# Source: ChEMBL document CHEMBL1212918, “Computer-aided optimization of phosphinic inhibitors of bacterial ureases” (J Med Chem, 2010)
# Experiments:
# [1] = Inhibition of Bacillus pasteurii CCM 2056 urease by berthelot colorimetric assay; parameters: species or system Sporosarcina pasteurii
# Outline: (§1)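 Urease partially purified from the cells of each strain, which were grown aerobically at 37 °C in yeast extract/urea/1 mM NiCl2 medium at pH 9.0. Purification used anion exchange followed by phenyl-Sepharose. Enzyme incubated at 30 °C in 3 mM phosphate pH 7.0 with increasing inhibitor concentrations and urea 10–100 mM. Activity read by modified Berthelot colorimetry. IC50 and Ki were derived by equation fitting.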
# [2] = Inhibition of Proteus vulgaris CCM 1956 urease by berthelot colorimetric assay; outline: as §1
# [3] = Inhibition of Klebsiella aerogenes urease
Ki [3] [µM],Structure (SMILES),IC50 [1] [µM],Ki [1] [µM],IC50 [2] [µM],Ki [2] [µM]
,O=C(NCP(=O)(O)CO)OCc1ccccc1,889,376,377,41.9
,O=C(NCP(O)(=S)CO)OCc1ccccc1 (stereo not drawn),1420,428,976,143
,NCC(=O)NCP(=O)(O)CO,85,30.5,14.9,7.3
,CNCC(=O)NCP(=O)(O)CO,25.4,10.6,20.6,16.2
,CN(C)CC(=O)NCP(=O)(O)CO,2.15,1.15,0.86,0.43
,O=C(CNC(=O)OCc1ccccc1)NCP(=O)(O)CO,5,1.35,3.6,1.96
,CP(=O)(O)CNC(=O)CN,,,,30
,CN(C)CP(=O)(O)CO [(DIMETHYLAMINO)METHYL(HYDROXYMETHYL)PHOSPHINIC ACID],67.6,5,17.2,3.1
2.6,CC(=O)NO [ACETOHYDROXAMIC ACID],,,,
,NCP(=O)(O)CO [AMINOMETHYL(HYDROXYMETHYL)PHOSPHINIC ACID],423,95,47.7,27.5
,O=C(NCP(=O)(O)CO)c1ccccc1 [BENZOYLAMINOMETHYL(HYDROXYMETHYL)PHOSPHINIC ACID],69,31.9,28,9.2
,CNCP(=O)(O)CO [HYDROXYMETHYL((METHYLAMINO)METHYL)PHOSPHINIC ACID],1.59,0.43,0.96,0.36
,CNCP(C)(=O)O [METHYL((METHYLAMINO)METHYL)PHOSPHINIC ACID],,,,27
